Values after ≈ are worked out from the molar mass of the structure shown. Active and inactive are the calls of the source. No cut-off for these calls is given here.
Assays:
[1] = tested on: Staphylococcus aureus; assay: Antimicrobial activity against Staphylococcus aureus SH1000 by broth microdilution method; type: functional, organism-based
Outline: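 MIC by broth microdilution in Mueller-Hinton broth following CLSI guidelines.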

[2] = tested on: Staphylococcus aureus; assay: Inhibition of Staphylococcus aureus MurF using D-Ala-D-Ala/UMtri-L-Lys as substrate assessed as residual activity at 100 uM after 15 mins by Malachite green method
Outline: (§1)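 S. aureus MurF, purified, assayed in 50 mM Hepes pH 8.0 with 20 mM MgCl2 and 0.005% Triton X-114, with D-Ala-D-Ala, UMtri-L-Lys and ATP. Compound was in DMSO (5% v/v final). After 15 min at 37 °C, Biomol reagent was added and A650 was read 5 min later. Duplicates were run. Residual activity was relative to 5% DMSO controls. IC50 was read as 50% residual activity across seven concentrations.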

[3] = tested on: Escherichia coli; assay: Antimicrobial activity against Escherichia coli 1411 by broth microdilution method; type: functional, organism-based
Outline: (§2)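 Broth microdilution MIC per CLSI guidelines in Mueller-Hinton broth. E. coli 1411 and AB734 were also tested with added polymyxin B nonapeptide to permeabilise the outer membrane.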

[4] = tested on: Escherichia coli; assay: Inhibition of Escherichia coli MurF using D-Ala-D-Ala/UMtri-mDAP as substrate assessed as residual activity at 100 uM after 15 mins by Malachite green method
Outline: (§3)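 Purified E. coli MurF in 50 mM Hepes pH 8.0, 50 mM MgCl2, 0.005% Triton X-114, with D-Ala-D-Ala, UMtri-mDAP and ATP. Compound was added in DMSO (final 5% v/v). Mixtures were incubated 15 min at 37 °C, quenched with Biomol reagent, and absorbance was read at 650 nm after 5 min. Runs were in duplicate. Residual activity was taken versus DMSO-only controls. IC50 came from residual activity at seven concentrations.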

[5] = tested on: Streptococcus pneumoniae; assay: Inhibition of Streptococcus pneumoniae MurF using D-Ala-D-Ala/UMtri-L-Lys as substrate assessed as residual activity at 100 uM after 15 mins by Malachite green method
Outline: (§4)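 Purified S. pneumoniae MurF in 50 mM Hepes pH 8.0, 50 mM MgCl2, 0.005% Triton X-114, with D-Ala-D-Ala, UMtri-L-Lys and ATP. Compound was added in DMSO (5% v/v final). Reactions ran 15 min at 37 °C, were stopped with Biomol malachite green reagent, and A650 was measured after 5 min. Runs were in duplicate. Residual activity was versus DMSO controls. IC50 was from seven concentrations.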

[6] = tested on: Escherichia coli; assay: Antimicrobial activity against Escherichia coli AB734 by broth microdilution method; type: functional, organism-based; outline: as §2
[7] = tested on: Streptococcus pneumoniae; assay: Antimicrobial activity against Streptococcus pneumoniae R6 by broth microdilution method; type: functional
Outline: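 MIC by CLSI broth microdilution in Mueller-Hinton broth supplemented with 5% (v/v) lysed horse blood.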

[8] = Inhibition of Staphylococcus aureus MurF using D-Ala-D-Ala/UMtri-L-Lys as substrate after 15 mins by Malachite green method; outline: as §1
[9] = Inhibition of Escherichia coli MurF using D-Ala-D-Ala/UMtri-mDAP as substrate after 15 mins by Malachite green method; outline: as §3
[10] = Inhibition of Streptococcus pneumoniae MurF using D-Ala-D-Ala/UMtri-L-Lys as substrate after 15 mins by Malachite green method; outline: as §4
[11] = Inhibition of Streptococcus pneumoniae MurF

SMILES	Activity [2] [%]	Activity [4] [%]	Activity [5] [%]	MIC [7] [µg/mL]	IC50 [8] [µM]	IC50 [9] [µM]	IC50 [10] [µM]	IC50 [11] [µM]	Activity [1]	Activity [3]	Activity [6]
CC1CCN(S(=O)(=O)c2cc(C(=O)Nc3sc4c(c3C#N)CCCC4)c(Cl)cc2Cl)CC1	80	87	90	–	–	–	–	–	inactive	inactive	inactive
CCOC(=O)C1CCN(S(=O)(=O)c2cc(C(=O)Nc3sc4c(c3C#N)CCCC4)c(Cl)cc2Cl)CC1	100	95	100	–	–	–	–	–	inactive	inactive	inactive
COC(=O)c1ccc(CN2CCc3c(sc(NC(=O)c4cc(S(=O)(=O)N5CCOCC5)c(Cl)cc4Cl)c3C#N)C2)cc1	–	–	–	> 128	88	59	0.72	–	inactive	inactive	inactive
N#Cc1c(NC(=O)c2cc(S(=O)(=O)N3CCNC(=O)C3)c(Cl)cc2Cl)sc2c1CCCC2	95	91	89	–	–	–	–	–	inactive	inactive	inactive
N#Cc1ccc(CN2CCc3c(sc(NC(=O)c4cc(S(=O)(=O)N5CCOCC5)c(Cl)cc4Cl)c3C#N)C2)cc1	–	–	–	> 128	80	62	1.36	–	inactive	inactive	inactive
N#Cc1cccc(CN2CCc3c(sc(NC(=O)c4cc(S(=O)(=O)N5CCOCC5)c(Cl)cc4Cl)c3C#N)C2)c1	–	–	–	> 128	90	99	1.17	–	inactive	inactive	inactive
N#Cc1c(NC(=O)c2cc(S(=O)(=O)N3CCSCC3)c(Cl)cc2Cl)sc2c1CCCC2	95	91	42	> 128	–	–	–	–	inactive	inactive	inactive
N#Cc1c(NC(=O)c2cc(S(=O)(=O)N3CCOCC3)c(Cl)cc2Cl)sc2c1CCN(Cc1cccc(C(=O)O)c1)C2	–	–	–	> 128	118	67	2.55	–	inactive	inactive	inactive
N#Cc1c(NC(=O)c2cc(S(=O)(=O)N3CCOCC3)c(Cl)cc2Cl)sc2c1CCN(Cc1ccc(O)c(C(=O)O)c1)C2	–	–	–	> 128	132	106	1.41	–	inactive	inactive	inactive
N#Cc1c(NC(=O)c2cc(S(=O)(=O)N3CCOCC3)c(Cl)cc2Cl)sc2c1CCN(Cc1ccc(-c3nnn[nH]3)cc1)C2	–	–	–	> 128	120	55	0.3	–	inactive	inactive	inactive
N#Cc1c(NC(=O)c2cc(S(=O)(=O)N3CCOCC3)c(Cl)cc2Cl)sc2c1CC[C@@H](c1ccc(O)cc1)C2	–	–	–	–	–	–	–	0.022	–	–	–
CCOC(=O)c1ccc(N2CCc3c(sc(NC(=O)c4cc(S(=O)(=O)N5CCOCC5)c(Cl)cc4Cl)c3C#N)C2)cc1	79	98	80	> 128	–	–	–	–	inactive	inactive	inactive
N#Cc1c(NC(=O)c2cc(S(=O)(=O)N3CCOCC3)c(Cl)cc2Cl)sc2c1CCN(Cc1ccccc1)C2	–	–	–	> 128	80	109	0.64	–	inactive	inactive	inactive

Further lines, with some results ahead:

Activity [2] [%]	Activity [4] [%]	Activity [5] [%]	MIC [7] [µg/mL]	IC50 [8] [µM]	IC50 [9] [µM]	IC50 [10] [µM]	IC50 [11] [µM]	SMILES	Activity [1]	Activity [3]	Activity [6]
83	74	80	> 128	–	–	–	–	N#Cc1c(NC(=O)c2cc(S(=O)(=O)N3CCOCC3)c(Cl)cc2Cl)sc2c1CCN(c1ccc([N+](=O)[O-])cc1)C2	inactive	inactive	inactive
85	95	63	> 128	–	–	–	–	N#Cc1ccc(N2CCc3c(sc(NC(=O)c4cc(S(=O)(=O)N5CCOCC5)c(Cl)cc4Cl)c3C#N)C2)cc1	inactive	inactive	inactive
–	–	–	> 128	109	73	0.99	–	N#Cc1c(NC(=O)c2cc(S(=O)(=O)N3CCOCC3)c(Cl)cc2Cl)sc2c1CCN(Cc1ccc3c(c1)OCO3)C2	inactive	inactive	inactive
–	–	–	> 128	95	82	0.6	–	COc1ccc(CN2CCc3c(sc(NC(=O)c4cc(S(=O)(=O)N5CCOCC5)c(Cl)cc4Cl)c3C#N)C2)cc1	inactive	inactive	inactive
85	104	66	> 128	–	–	–	–	N#Cc1c(NC(=O)c2cc(S(=O)(=O)N3CCSC3)c(Cl)cc2Cl)sc2c1CCCC2	inactive	inactive	inactive
–	–	–	> 128	66.5	37	10.4	–	COc1ccc(CN2CCc3c(sc(NC(=O)c4cc(S(=O)(=O)N5CCOCC5)c(Cl)cc4Cl)c3C#N)C2)cc1OC	inactive	inactive	inactive
–	–	–	128 (≈ 201 µM)	94	101	1.09	–	N#Cc1c(NC(=O)c2cc(S(=O)(=O)N3CCOCC3)c(Cl)cc2Cl)sc2c1CCN(Cc1ccc([N+](=O)[O-])cc1)C2	inactive	inactive	inactive
–	–	–	16 (≈ 24 µM)	84	78	48	–	COc1cc(CN2CCc3c(sc(NC(=O)c4cc(S(=O)(=O)N5CCOCC5)c(Cl)cc4Cl)c3C#N)C2)cc(OC)c1O	inactive	inactive	inactive
107	100	–	64 (≈ 128 µM)	–	–	4	1	N#Cc1c(NC(=O)c2cc(S(=O)(=O)N3CCOCC3)c(Cl)cc2Cl)sc2c1CCCC2	–	–	–
